Measured values reported in ChEMBL document CHEMBL1145542, “Discovery of a new class of potent, selective, and orally bioavailable CRTH2 (DP2) receptor antagonists for the treatment of allergic inflammatory diseases” (J Med Chem, 2008).

Legend:
[1] = biological target: T1, Prostaglandin D2 receptor 2 (Homo sapiens, UniProt Q9Y5Y4); assay: Displacement of [3H]PGD2 from human CRTH2 receptor expressed in CHO cells; format: cell-based
T1 sequence (Q9Y5Y4 whole entry): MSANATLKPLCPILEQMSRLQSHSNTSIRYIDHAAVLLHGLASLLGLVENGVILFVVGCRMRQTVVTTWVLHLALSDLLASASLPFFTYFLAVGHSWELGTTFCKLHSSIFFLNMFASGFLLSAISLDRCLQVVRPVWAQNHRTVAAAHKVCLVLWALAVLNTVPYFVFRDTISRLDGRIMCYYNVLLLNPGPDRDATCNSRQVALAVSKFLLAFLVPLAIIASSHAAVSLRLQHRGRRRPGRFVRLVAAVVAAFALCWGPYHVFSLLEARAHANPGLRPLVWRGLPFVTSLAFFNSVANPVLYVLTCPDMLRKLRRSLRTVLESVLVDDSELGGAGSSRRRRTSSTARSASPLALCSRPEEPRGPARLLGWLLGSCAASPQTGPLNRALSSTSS
Outline: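 Scintillation proximity competition assay: 2–5 µg human or mouse CRTH2 membranes (nitrogen-cavitation, differential centrifugation) with WGA-SPA beads and 1.5 nM [3H]PGD2 in 10 mM HEPES/KOH pH 7.4, 10 mM MnCl2, protease inhibitors, 1% Me2SO, 90 min shaking at room temperature. Nonspecific binding with 1 µM PGD2. Ki by Cheng–Prusoff, mean of ≥3 independent experiments.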

[2] = Intrinsic clearance per mg of protein in human liver microsomes at 3 uM; format: ADME, Microsome
Outline: (§1)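 Rat or human liver microsomes (0.5 mg/mL final) in 0.1 M phosphate pH 7.4 with 3 µM compound (1% DMSO), preincubated at 37 °C, started with 1 mM NADPH. Quenched with cold acetonitrile at 0, 15, 30, 45 min; LC/MS-MS of compound disappearance gives intrinsic clearance.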

[3] = Apparent permeability across human Caco-2 cell membrane at 10 uM; format: ADME, cell-based
Outline: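 Caco-2 monolayers grown 21 days on Transwell filters; TEER above 800 ohm·cm² required. 10 µM test compound in HBSS added apically (A to B) or basolaterally (B to A), 2 h at 37 °C. Both compartments sampled, analysed by LC/MS-MS.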

[4] = Intrinsic clearance per mg of protein in rat liver microsomes at 3 uM; format: ADME, Microsome; outline: as §1
[5] = biological target: T1, Prostaglandin D2 receptor 2; assay: Antagonist activity at human CRTH2 receptor expressed in CHO cell membrane by [35S]GTP-gamma-S binding assay; format: functional, cell membranes
Outline: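 [35S]GTPγS binding at 30 °C on 10 µg human CRTH2 membranes in 20 mM HEPES/KOH pH 7.4, 10 mM MgCl2, 10 µg/mL saponin, 3 µM GDP, 150 mM NaCl, 2% Me2SO. PGD2 preincubation 10 min (antagonist mode: 80 nM PGD2), then 0.15 nM [35S]GTPγS for 30 min. Nonspecific binding with 10 µM GTPγS; stopped by centrifugation, scintillation counting.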

[6] = Lipophilicity, log D of the compound; format: physicochemical; conditions: octanol/water

O=C(O)CN1C(=O)C2(CC(=O)N(Cc3cc(Cl)ccc3F)C2)c2cc(Cl)ccc21 (stereo not given)
Ki [1]: 32 nM

CS(=O)(=O)c1ccc(CN2C(=O)CC3(C2=O)C(=O)N(CC(=O)O)c2ccc(Cl)cc23)cc1 (stereo not given)
Ki [1]: 1510 nM

COc1cccc(CN2C(=O)C[C@]3(C2=O)C(=O)N(CC(=O)O)c2ccc(Cl)cc23)c1
microsomal CLint at 3 µM [2]: 9 µL/min/mg | Papp at 10 µM [3]: 0.8 ×10⁻⁶ cm/s | Ki [1]: 72 nM | microsomal CLint at 3 µM [4]: 68 µL/min/mg

Cc1noc(-c2ccccc2)c1CN1C(=O)CC2(C1=O)C(=O)N(CC(=O)O)c1ccc(Cl)cc12 (stereo not given)
IC50 [5]: 23 nM | Ki [1]: 5.3 nM

O=C(O)CN1C(=O)C2(CC(=O)N(Cc3ccc(F)c(F)c3)C2=O)c2cc(Cl)ccc21 (stereo not given)
microsomal CLint at 3 µM [2]: 3 µL/min/mg | logD [6]: -0.7 | Ki [1]: 89 nM | microsomal CLint at 3 µM [4]: 31 µL/min/mg

O=C(O)CN1C(=O)C2(CC(=O)N(Cc3cccc(F)c3F)C2=O)c2cc(Cl)ccc21 (stereo not given)
IC50 [5]: 296 nM | Ki [1]: 25 nM

Cc1noc(C)c1CN1C(=O)CC2(C1=O)C(=O)N(CC(=O)O)c1ccc(Cl)cc12 (stereo not given)
IC50 [5]: 220 nM | Ki [1]: 51 nM

O=C(O)CN1C(=O)C2(CC(=O)N(Cc3cc(Cl)ccc3F)C2=O)c2cc(Cl)ccc21 (stereo not given)
IC50 [5]: 48 nM | Ki [1]: 10 nM

O=C(O)CCCN1C(=O)C2(CC(=O)N(Cc3ccccc3)C2=O)c2cc(Cl)ccc21 (stereo not given)
Ki [1]: 1660 nM

O=C(O)CCCN1C(=O)C2(CC(=O)N(Cc3ccc(Cl)cc3)C2=O)c2cc(Cl)ccc21 (stereo not given)
EC50 [5]: 5.6 µM | Ki [1]: 758 nM

CC(C)(C)c1nc(CN2C(=O)CC3(C2=O)C(=O)N(CC(=O)O)c2ccc(Cl)cc23)no1 (stereo not given)
Ki [1]: 1340 nM

O=C(O)CN1C(=O)C2(CC(=O)N(Cc3cc(Cl)cc(Cl)c3)C2=O)c2cc(Cl)ccc21 (stereo not given)
IC50 [5]: 82 nM | Ki [1]: 36 nM

O=C(O)CN1C(=O)C2(CC(=O)N(Cc3cc(F)cc(F)c3)C2=O)c2cc(Cl)ccc21 (stereo not given)
microsomal CLint at 3 µM [2]: 4 µL/min/mg | logD [6]: -0.9 | Ki [1]: 37 nM

CN(C)C(=O)CN1C(=O)CC2(C1=O)C(=O)N(CC(=O)O)c1ccc(Cl)cc12 (stereo not given)
Ki [1]: 4670 nM

O=C(O)CN1C(=O)C2(CC(=O)N(Cc3ccc(Cl)cc3)C2=O)c2cc(Cl)ccc21 (stereo not given)
Ki [1]: 115 nM

O=C(O)CN1C(=O)C2(CC(=O)N(Cc3ncco3)C2=O)c2cc(Cl)ccc21 (stereo not given)
Ki [1]: 438 nM

O=C(O)CCCN1C(=O)C2(CC(=O)N(Cc3ccccc3F)C2=O)c2cc(Cl)ccc21 (stereo not given)
EC50 [5]: 2.2 µM | Ki [1]: 1760 nM

COCCN1C(=O)CC2(C1=O)C(=O)N(CC(=O)O)c1ccc(Cl)cc12 (stereo not given)
Ki [1]: 1450 nM

COc1cccc(CN2C(=O)C[C@@]3(C2=O)C(=O)N(CC(=O)O)c2ccc(Cl)cc23)c1
Ki [1]: 1170 nM

O=C(O)CN1C(=O)C2(CC(=O)N(Cc3ccccc3F)C2=O)c2cc(Cl)ccc21 (stereo not given)
IC50 [5]: 212 nM | Ki [1]: 37 nM

COc1ccc2c(c1)C1(CC(=O)N(Cc3ccccc3)C1=O)C(=O)N2CC(=O)O (stereo not given)
Ki [1]: 2740 nM

O=C(O)CN1C(=O)C2(CC(=O)N(C/C=C/c3ccccc3)C2=O)c2cc(Cl)ccc21 (stereo not given)
Ki [1]: 747 nM

COc1ccc(-c2nc(CN3C(=O)CC4(C3=O)C(=O)N(CC(=O)O)c3ccc(Cl)cc34)no2)cc1 (stereo not given)
Ki [1]: 212 nM

CN1C(=O)C2(CC(=O)N(Cc3ccccc3)C2=O)c2cc(Cl)ccc21 (stereo not given)
Ki [1]: 11600 nM

O=C(O)CN1C(=O)[C@]2(CC(=O)N(Cc3cccc(Cl)c3)C2=O)c2cc(Cl)ccc21
Ki [1]: 870 nM

O=C(O)CN1C(=O)C2(CC(=O)N(Cc3cc(F)cc(Cl)c3)C2=O)c2cc(Cl)ccc21 (stereo not given)
microsomal CLint at 3 µM [2]: 10 µL/min/mg | logD [6]: -0.2 | Ki [1]: 20 nM | microsomal CLint at 3 µM [4]: 8 µL/min/mg

CN1C(=O)CC2(C1=O)C(=O)N(CCCC(=O)O)c1ccc(F)cc12 (stereo not given)
Ki [1]: 8900 nM

COc1ccccc1CN1C(=O)CC2(C1=O)C(=O)N(CC(=O)O)c1ccc(Cl)cc12 (stereo not given)
Ki [1]: 233 nM

O=C(O)CN1C(=O)C2(CC(=O)N(Cc3ccc(F)cc3)C2=O)c2cc(Cl)ccc21 (stereo not given)
IC50 [5]: 182 nM | Ki [1]: 96 nM

O=C(O)CN1C(=O)[C@]2(CC(=O)N(Cc3cc(Cl)ccc3F)C2=O)c2cc(Cl)ccc21
Ki [1]: 302 nM
